# Measured values from different studies.
Structure (SMILES),tested on,test,system,setting,measurement,value
Cl.[2H]C([2H])([2H])CC(=O)c1cnc(NC(=O)C2CC2)cc1Nc1cccc(-c2ncn(C([2H])([2H])[2H])n2)c1OC,,,"human, plasma","oral, 10 mg, multiple doses, once daily, fasted",Vd/F,167 L
CCN1CCN(Cc2ccc(NC(=O)c3ccc(C)c(NC(=O)c4cncc(-c5cccs5)c4)c3)cc2C(F)(F)F)CC1,,,"mouse, plasma","intraperitoneal, 20 mg/kg, single dose",Cmax,714 ng/mL
Cn1cc(Nc2nc(N)nc(-c3cccc(-n4ccc5cc(C6CC6)cc(F)c5c4=O)c3CO)n2)cn1,,,"human, plasma","oral, 600 mg, single dose, fasted, suspension",Vd/F,186 L
Cc1ccc(C(=O)Nc2ccc(CN3CCN(C)CC3)c(C(F)(F)F)c2)cc1C#Cc1cnc2[nH]ncc2c1,,,"human, plasma","oral, 20 mg, healthy volunteers",Vd/F,8220 L
NC(=S)NN=Cc1ncccc1N,,,"human, plasma","oral, 150 mg",Vd/F,322 L
CC(=O)OC[C@@](O)(COC(=O)c1ccccc1)[C@@H](O)/C=C\COC(=O)c1ccccc1,RAW264.7,"cell growth or viability, MTT",,"15 µM, 24 h",viability,92.5%
CNC(=O)n1ccc2cc(Oc3ccnc(NC(=O)c4ccc(C5CCN(CCO)CC5)cc4)c3)c(OCCOC)cc21,,,"human, plasma","oral, 35 mg, single dose, fasted, healthy volunteers",Vd/F,11800 L
COc1cc(OC)c(C(=O)/C=C/c2ccccc2)c(O)c1OC,RAW264.7,"cell growth or viability, MTT",,"15 µM, 24 h",viability,93.9%
CN(C)c1ncnc2c1ncn2[C@@H]1O[C@H](CCl)[C@@H](NC(=O)[C@@H](CSC(c2ccccc2)c2ccccc2)NC(=O)OC(C)(C)C)[C@H]1O,Vero,"cell growth or viability, MTT",,,CC50,67.4 µM
COc1ccc2c(c1)C[C@]1(OC)C(=O)/C(=C(/O)[C@H]3[C@H](c4ccccc4)[C@H](/C(O)=C4/C(=O)C[C@@]5(OC)Oc6ccc(OC)cc6C[C@@]5(OC)C4=O)[C@H]3c3ccccc3)C(=O)C[C@]1(OC)O2,RAW264.7,"cell growth or viability, MTT",,"15 µM, 24 h",viability,93.5%
COCCCOc1ccnc(C[S+]([O-])c2nc3ccccc3[nH]2)c1C (centres unmarked),"Cytochrome P450 3A4 (CYP3A4, Homo sapiens, UniProt P08684)","enzyme activity, inhibitor",,"30 µM, 1 h, pH 7.4",inhibition,50 to 60%
